Source: ChEMBL document CHEMBL2176968, “Identification of less lipophilic riminophenazine derivatives for the treatment of drug-resistant tuberculosis” (J Med Chem, 2012)

How the values were obtained:
[1] = tested on: Mycobacterium tuberculosis; experiment: Antitubercular activity against multi-drug resistant Mycobacterium tuberculosis isolate 040 infected in BALB/c mouse assessed as reduction in lung bacterial load at 20 mg/kg, po qd administered 5 days per week during acute phase of infection measured after 20 days relative to untreated control; assay type: functional
Method in brief: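 Infection was by aerosol, depositing 50-100 bacilli per lung. Dosing began on day 10 and ran to day 30, 5 days per week, with compound in 0.5% CMC by gavage. Groups had 5-6 treated mice and 7-10 CMC-treated controls. The day after the last dose, lung homogenates were plated on supplemented 7H11 agar in duplicate for 2-3 weeks at 37°C. Results are log10 CFU per lung; means were compared by Student's t test.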

[2] = tested on: Mus musculus; experiment: Toxicity in BALB/c mouse infected with multi-drug resistant Mycobacterium tuberculosis isolate 040 assessed as skin discoloration at 20 mg/kg, po qd administered 5 days per week during acute phase of infection measured after 20 days; assay type: organism-based; set-up: dose 20 mg/kg, route oral; settings: in vivo, 480 h
Method in brief: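 Mice were infected by aerosol and then dosed by gavage at 20 mg/kg in 0.5% CMC, 5 days per week, from day 10 to day 30. During treatment, discoloration of ears, internal organs and fat tissue was scored visually and ranked by color intensity.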

Compound | log10cfu [1] | Activity [2]
CC(C)/N=c1\cc2n(-c3ccc(Cl)cc3)c3ccccc3nc-2cc1Nc1ccc(Cl)cc1 [CLOFAZIMINE] | 3.54 | Toxic
COc1ncccc1Nc1cc2nc3ccccc3n(-c3ccc(Cl)cc3)c-2c/c1=N\C1CCC(OC)CC1 (centres undefined) | 4.04 | Non-toxic
COc1ncccc1Nc1cc2nc3ccccc3n(-c3ccc(F)cc3)c-2c/c1=N\C1CCC(OC)CC1 (centres undefined) | 4.35 | Toxic
COc1ncccc1Nc1cc2nc3ccccc3n(-c3ccc(OC(F)(F)F)cc3)c-2c/c1=N\C1CCC(OC)CC1 (centres undefined) | 4.67 | Non-toxic
COC1CCC(/N=c2\cc3n(-c4ccc(Cl)cc4)c4ccccc4nc-3cc2Nc2ccc(C)nc2)CC1 (centres undefined) | 3.25 | Non-toxic
COc1ncccc1Nc1cc2nc3ccccc3n(-c3ccc(F)cc3)c-2c/c1=N\C(C)C | 3.91 | Toxic
COc1ncccc1Nc1cc2nc3ccccc3n(-c3ccc(Cl)cc3)c-2c/c1=N\C1CCOCC1 | 4.81 | Non-toxic
